In ChEMBL document CHEMBL3616414, “Macrocyclic Envelope Glycoprotein Antagonists that Irreversibly Inactivate HIV-1 before Host Cell Encounter” (J Med Chem, 2015):

What was measured:
[1] = Inhibition of HIV1 gp120 binding to 17b antibody by SPR competition binding assay; design: species or system Human immunodeficiency virus 1
[2] = Inhibition of HIV1 gp120 binding to CD4 by SPR competition binding assay; design: species or system Human immunodeficiency virus 1
[3] = Stability assessed as chymotrypsin (unknown origin)-mediated compound degradation incubated for 30 mins at 37 degC by HPLC and ESI-MS method; type: ADME; conditions: human, 0.5 h
How it was run: (§1)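 Each peptide was incubated on its own with a single protease (trypsin or chymotrypsin) at 37 °C. Digestion was tracked by HPLC and ESI-MS for remaining intact peptide. For chymotrypsin, samples were taken after 30 min, and the cyclic peptide was also checked after 20 h and 40 h.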

[4] = Stability assessed as trypsin (unknown origin)-mediated compound degradation incubated for 5 hrs at 37 degC by HPLC and ESI-MS method; type: ADME; conditions: human; how it was run: as §1
[5] = Stability assessed as chymotrypsin (unknown origin)-mediated compound degradation incubated for 20 hrs at 37 degC by HPLC and ESI-MS method; type: ADME; conditions: human; how it was run: as §1
[6] = Stability assessed as chymotrypsin (unknown origin)-mediated compound degradation incubated for 40 hrs at 37 degC by HPLC and ESI-MS method; type: ADME; conditions: human; how it was run: as §1
[7] = Stability assessed as chymotrypsin (unknown origin)-mediated compound degradation incubated for 5 hrs at 37 degC by HPLC and ESI-MS method; type: ADME; conditions: human
How it was run: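 Each peptide incubated on its own with chymotrypsin at 37 °C. Digestion followed over time by HPLC, with ESI-MS used to check the intact peptide and its fragments. Extended sampling at 20 h and 40 h was also done.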

| Compound | IC50 [1] [nM] | IC50 [2] [nM] | further results |
| --- | --- | --- | --- |
| CC[C@@H](C)[C@@H](N)C(=O)N[C@H]1CCC(=O)NCCCC[C@H](C(N)=O)NC(=O)[C@@H](Cc2c[nH]c3ccccc23)NC(=O)[C@H]2C[C@@H](n3cc(CCc4ccccc4)nn3)CN2C(=O)[C@@H]([C@H](C)CC)NC(=O)[C@@H](CC(N)=O)NC1=O | 269 | 138 | – |
| CC[C@@H](C)[C@H]1NC(=O)[C@@H](CC(N)=O)NC(=O)[C@@H](N)CCC(=O)NCCCC[C@H](C(N)=O)NC(=O)[C@@H](Cc2c[nH]c3ccccc23)NC(=O)[C@H]2C[C@@H](n3cc(CCc4ccccc4)nn3)CN2C1=O | > 40000 | > 40000 | – |
| CC[C@@H](C)[C@H]1NC(=O)[C@@H](CC(N)=O)NC(=O)[C@@H](N)CC(=O)NCCCC[C@H](C(N)=O)NC(=O)[C@@H](Cc2c[nH]c3ccccc23)NC(=O)[C@H]2C[C@@H](n3cc(CCc4ccccc4)nn3)CN2C1=O | 96 | 85 | Stability [3]: Stable; Stability ([4]; 5 h): Stable; Stability [5]: Stable; Stability [6]: Stable; Stability [7]: Stable |
| CC[C@@H](C)[C@H]1NC(=O)[C@@H](CC(N)=O)NC(=O)[C@@H](N)CC(=O)NCCC[C@H](C(N)=O)NC(=O)[C@@H](Cc2c[nH]c3ccccc23)NC(=O)[C@H]2C[C@@H](n3cc(CCc4ccccc4)nn3)CN2C1=O | 3900 | 5700 | – |
| CC[C@@H](C)[C@H]1NC(=O)[C@@H](CC(N)=O)NC(=O)[C@@H](N)CCC(=O)NCC[C@H](C(N)=O)NC(=O)[C@@H](Cc2c[nH]c3ccccc23)NC(=O)[C@H]2C[C@@H](n3cc(CCc4ccccc4)nn3)CN2C1=O | > 20000 | > 20000 | – |
| CC[C@@H](C)[C@H]1NC(=O)[C@@H](CC(N)=O)NC(=O)[C@@H](N)CC(=O)NCC[C@H](C(N)=O)NC(=O)[C@@H](Cc2c[nH]c3ccccc23)NC(=O)[C@H]2C[C@@H](n3cc(CCc4ccccc4)nn3)CN2C1=O | 400 | 500 | – |
| CC[C@@H](C)[C@@H](NC(=O)[C@@H](CC(N)=O)NC(=O)[C@@H](N)CC(=O)O)C(=O)N1C[C@H](n2cc(CCc3ccccc3)nn2)C[C@@H]1C(=O)N[C@H](Cc1c[nH]c2ccccc12)C(=O)N[C@H](CCCCN)C(N)=O | – | – | Drug degradation [3]: 100%; metabolised at 5 h ([4]; trypsin, read-out: Drug degradation): 60%; Drug degradation [7]: 60% |
